# Published values of several laboratories.
# PRKCB: Protein kinase C beta type (PRKCB, Homo sapiens, UniProt P05771)
# KMT5A: N-lysine methyltransferase KMT5A (KMT5A, Homo sapiens, UniProt Q9NQR1)
# LATS1: Serine/threonine-protein kinase LATS1 (LATS1, Homo sapiens, UniProt O95835)
Compound,target,test,system,conditions,inhibition
COc1cc(-c2cc(-c3ccc(N4CCNCC4)cc3)cnc2N)cc(OC)c1OC,"Tyrosine-protein kinase ABL1 (ABL1, Homo sapiens, UniProt P00519, E255K)","enzyme activity, inhibitor",,0.1 µM,74%
CCN(CC)CCNC(=O)c1c(C)[nH]c(/C=C2\C(=O)Nc3ccc(F)cc32)c1C,"cAMP-dependent protein kinase catalytic subunit alpha (PRKACA, Bos taurus, UniProt P00517)","enzyme activity, inhibitor",,0.3 µM,0%
COc1ccc(C(=O)c2coc3c2C(=O)C(=O)C(Cl)=C3)cc1,"Peptide deformylase, mitochondrial (Homo sapiens, UniProt Q9HBH1)","enzyme activity, inhibitor",,100 µM,≥ 100%
COc1cc2ncnc(Nc3ccc(Oc4ccccc4)c(C)c3C)c2cc1OC,PRKCB,"enzyme activity, inhibitor",,1 µM,9%
CCN1CCN(Cc2ccc(NC(=O)c3ccc(C)c(/C=C/c4cnc5[nH]ccc5c4OC)c3)cc2C(F)(F)F)CC1,"Serine/threonine-protein kinase greatwall (MASTL, Homo sapiens, UniProt Q96GX5)","target engagement in cells, inhibitor, chemoproteomics",A-375,5 µM,-18.6%
O=C1c2c(O)cccc2Cc2cccc(O)c21,KMT5A,cell-free assay,,10 µM,19%
Cn1cnc(Br)c1C1=CN(c2ncnc3[nH]cnc23)CCS1,LATS1,"enzyme activity, inhibitor, radiometric",,2 µM,97.3%
CCN1CCN(Cc2ccc(NC(=O)c3ccc(C)c(Oc4ccnc5[nH]ccc45)c3)cc2C(F)(F)F)CC1,"Receptor-interacting serine/threonine-protein kinase 4 (RIPK4, Homo sapiens, UniProt P57078)","target engagement in cells, inhibitor, chemoproteomics",A-375,5 µM,-11.6%
CNC(=O)c1cc(Oc2ccc(NC(=O)Nc3ccc(Cl)c(C(F)(F)F)c3)cc2)ccn1,PRKCB,"enzyme activity, inhibitor",,10 µM,-3%
COC(=O)/C=C\C(=O)Nc1cc2ccc(O)cc2oc1=O,"Histone acetyltransferase p300 (EP300, Homo sapiens, UniProt Q09472)","enzyme activity, inhibitor, radiometric",,50 µM,> 90%
COc1cc(NC(C)=O)c(Cl)cc1C(=O)Nc1nccs1,"Androgen receptor (AR, Homo sapiens, UniProt P10275)",cell-free assay,,10 µM,-19.5%
O=c1c(-c2cc(O)c(O)c(O)c2)coc2cc(O)c(O)c(O)c12,KMT5A,cell-free assay,,10 µM,9%
CCCS(=O)(=O)Nc1ccc(F)c(C(=O)c2c[nH]c3ncc(-c4ccc(Cl)cc4)cc23)c1F,PRKCB,"enzyme activity, inhibitor",,1 µM,< 20%
O=C(O[C@@H]1Cc2c(O)cc(O)cc2O[C@@H]1c1cc(O)c(=O)c2c(O)c(O)cc([C@H]3Oc4cc(O)cc(O)c4C[C@H]3OC(=O)c3cc(O)c(O)c(O)c3)c2c1)c1cc(O)c(O)c(O)c1,KMT5A,cell-free assay,,10 µM,26%
O=C(c1ccc(F)cc1)N(Cc1ccccc1)C1CCCCC1,"5-hydroxytryptamine receptor 3A (HTR3A, Homo sapiens, UniProt P46098)",ligand displacement,,10 µM,-1%
CCCCC(CC)CNC(=N)NC(=N)NCCCCCCNC(=N)NC(=N)NCC(CC)CCCC (stereo not shown),KMT5A,cell-free assay,,10 µM,34%
Cn1cncc1C1=CN(c2ncnc3[nH]cnc23)CCS1,LATS1,"enzyme activity, inhibitor, radiometric",,50 nM,35%
O=C(O[C@@H]1Cc2c(O)cc(O)cc2O[C@@H]1c1cc(O)c(O)c(O)c1-c1c([C@H]2Oc3cc(O)cc(O)c3C[C@H]2O)cc(O)c(O)c1O)c1cc(O)c(O)c(O)c1,KMT5A,cell-free assay,,10 µM,17%
Oc1cccc(Nc2nc(-c3ccc(F)cc3F)cs2)c1,"Alpha-2A adrenergic receptor (ADRA2A, Homo sapiens, UniProt P08913)",cell-free assay,,10 µM,-22.5%
CN(C)c1ccc2nc3ccc(=[N+](C)C)cc-3sc2c1,KMT5A,cell-free assay,,10 µM,43%
Cc1ccc(Nc2nccc(N(C)c3ccc4c(C)n(C)nc4c3)n2)cc1S(N)(=O)=O,PRKCB,"enzyme activity, inhibitor",,10 µM,5%
CSCCC(NC=O)C(=O)NC(C)C(=O)O (stereo not shown),KMT5A,cell-free assay,,10 µM,33%
CN(C)C1CCN(CC#Cc2nn(C3CCCC3)c3nc(NCc4ccccc4)ncc23)C1 (stereo not shown),"Dual specificity mitogen-activated protein kinase kinase 6 (MAP2K6, Homo sapiens, UniProt P52564)","enzyme activity, inhibitor, FRET",,10 µM,8%
O=c1c(O)cccc2c([C@H]3Oc4cc(O)cc(O)c4C[C@H]3O)cc(O)c(O)c12,KMT5A,cell-free assay,,10 µM,3%
Cc1ccc(CNC(=O)[C@H](CCc2ccccc2)NC(=O)[C@H](CCc2ccccc2)NC(=O)[C@H](CCc2ccccc2)NC(=O)c2cnc(C)cn2)cc1,"Plasminogen (PLG, Homo sapiens, UniProt P00747)","enzyme activity, inhibitor",,100 µM,-20%
